ChEMBL document CHEMBL1130100, “Stabilized analogs of thymopentin. 3. Evaluation of ketomethylene pseudopeptides for antiarthritic properties” (1997)
Values joined by “and” are separate entries in the source; they are usually repeats but may differ in a detail not shown here. Equal entries are not always repeated.

What was measured:
Format in all cases: functional
[1] = tested on: Mus musculus; assay: On set and incidence of arthritis in the Mouse Type II collagen model following 0.5 mg/kg on day 30.; conditions: 0.5 mg/kg
Outline: (§1)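 DBA/1 Lac mice sensitized with bovine type II collagen (100 μg) in Freund's complete adjuvant, ip boost (100 μg) on day 21. Freshly dissolved compound in sterile saline was given iv every second day, day 19 through day 40, groups of 12. A mouse was scored arthritic if erythema or edema was present on any digit, paw or appendage. Incidence reported as number positive of 12.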

[2] = tested on: Mus musculus; assay: On set and incidence of arthritis in the Mouse Type II collagen model at 0.5 dose mg/kg on day 37, expressed as number of mice treated out of 12 tested; outline: as §1
[3] = tested on: Mus musculus; assay: On set and incidence of arthritis in the Mouse Type II collagen model at 0.5 dose mg/kg on day 40, expressed as number of mice treated out of 12 tested; outline: as §1
[4] = tested on: Mus musculus; assay: On set and incidence of arthritis in the Mouse Type II collagen model at 0.5 dose mg/kg on day 44, expressed as number of mice treated out of 12 tested; outline: as §1
[5] = tested on: Mus musculus; assay: Extent of paw swelling after treatment with thymopentin-5 (TP-5) compound in the Mouse Type II collagen arthritis at a dosage of 1.0 mg/kg on day 40
Outline: (§2)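 DBA/1 Lac mice immunized with bovine type II collagen (100 μg) in Freund's complete adjuvant at four to six back sites, then boosted ip (100 μg) on day 21. Dosing was iv in sterile saline every second day from day 19 through day 40, 12 mice per dose. Each hind paw was measured by caliper. Result given as % of untreated swelling after subtracting age-matched normal paw.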

[6] = tested on: Mus musculus; assay: Extent of paw swelling after treatment with thymopentin-5 (TP-5) compound in the Mouse Type II collagen arthritis at 1 mg/kg on day 30.; outline: as §2
[7] = tested on: Mus musculus; assay: Extent of paw swelling after treatment with thymopentin-5 (TP-5) compound in the Mouse Type II collagen arthritis at a dosage of 1.0 mg/kg on day 37; outline: as §2
[8] = tested on: Mus musculus; assay: Extent of paw swelling after treatment with thymopentin-5 (TP-5) compound in the Mouse Type II collagen arthritis at a dosage of 1.0 mg/kg on day 44; outline: as §2
[9] = tested on: Mus musculus; assay: Extent of paw swelling after treatment with thymopentin-5 (TP-5) compound in the Mouse Type II collagen arthritis at a dosage of 0.01 mg/kg on day 44; conditions: 0.01 mg/kg; outline: as §2
[10] = tested on: Rattus norvegicus; assay: extent of paw swelling following treatment with the compound in the rat adjuvant arthritis model observed on day 12 at 0.050 mg/kg dose; conditions: dose 0.05 mg/kg
Outline: (§3)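 Rat adjuvant arthritis with iv dosing every second day, starting 2 days before the adjuvant/antigen challenge. Initial doses ranged 0.05 to 0.50 mg/kg, eight rats per dose. Each hind paw was measured by caliper. Swelling minus age-matched normal paw, expressed as % of untreated animals.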

[11] = tested on: Rattus norvegicus; assay: extent of paw swelling following treatment with the compound in the rat adjuvant arthritis model observed on day 16 at 0.050 mg/kg dose; conditions: dose 0.05 mg/kg; outline: as §3
[12] = tested on: Rattus norvegicus; assay: extent of paw swelling following treatment with the compound in the rat adjuvant arthritis model observed on day 19 at 0.050 mg/kg dose; conditions: dose 0.05 mg/kg; outline: as §3
[13] = tested on: Mus musculus; assay: On set and incidence of arthritis in the Mouse Type II collagen model at 0.5 dose mg/kg on day 37, expressed as ratio of number treated to that of control; outline: as §1
[14] = tested on: Mus musculus; assay: On set and incidence of arthritis in the Mouse Type II collagen model at 0.5 dose mg/kg on day 44, expressed as ratio of number treated to that of control; outline: as §1
[15] = tested on: Rattus norvegicus; assay: extent of paw swelling following treatment with the compound in the rat adjuvant arthritis model observed on day 12 at 0.075 mg/kg dose; outline: as §3
[16] = tested on: Rattus norvegicus; assay: extent of paw swelling following treatment with the compound in the rat adjuvant arthritis model observed on day 16 at 0.075 mg/kg dose; outline: as §3
[17] = tested on: Rattus norvegicus; assay: extent of paw swelling following treatment with the compound in the rat adjuvant arthritis model observed on day 19 at 0.075 mg/kg dose; outline: as §3
[18] = tested on: Mus musculus; assay: On set and incidence of arthritis in the Mouse Type II collagen model at 0.5 dose mg/kg on day 40, expressed as ratio of number treated to that of control; outline: as §1
[19] = tested on: Rattus norvegicus; assay: extent of paw swelling following treatment with the compound in the rat adjuvant arthritis model observed on day 12 at 0.05 mg/kg dose; outline: as §3
[20] = tested on: Rattus norvegicus; assay: extent of paw swelling following treatment with the compound in the rat adjuvant arthritis model observed on day 16 at 0.05 mg/kg dose; outline: as §3
[21] = tested on: Rattus norvegicus; assay: extent of paw swelling following treatment with the compound in the rat adjuvant arthritis model observed on day 19 at 0.05 mg/kg dose; outline: as §3
[22] = tested on: Mus musculus; assay: On set and incidence of arthritis in the Mouse Type II collagen model at 0.5 dose mg/kg on day 30, expressed as ratio of number treated to that of control; outline: as §1
[23] = tested on: Mus musculus; assay: Extent of paw swelling after treatment with thymopentin-5 (TP-5) compound in mouse type II collagen arthritis at a dosage of 1.0 mg/kg on day 30; outline: as §2

Row | SMILES | No. of mice [1] | No. of mice [2] | No. of mice [3] | No. of mice [4] | No. of mice [13] | No. of mice [14] | No. of mice [18] | further results
1 | CC(C)[C@H](NC(=O)[C@H](CC(=O)O)NC(=O)[C@@H]1CCCN1C(=O)[C@@H](N)CCCN=C(N)N)C(=O)C[C@@H](Cc1ccccc1)C(=O)O (stereo in doubt; 1b-B) | 6 | 9 | 10 | 11 |  |  |  | Paw swelling [5]: 42%; Paw swelling [6]: 66%; Paw swelling [7]: 59%; Paw swelling [8]: 53%
2 | CCCC[C@H](NC(=O)[C@@H](N)CCCN=C(N)N)C(=O)N[C@@H](CC(=O)O)C(=O)N[C@H](C(=O)C[C@@H](Cc1ccccc1)C(=O)O)C(C)C (stereo in doubt; 1c-A) | 5 | 9 | 10 | 8 |  |  |  | Paw swelling [9]: 66% and 69% and 70% and 63%; Paw swelling [10]: 0%; Paw swelling [11]: 100%; Paw swelling [12]: 100%
3 | CCCC[C@H](NC(=O)[C@@H](N)CCCN=C(N)N)C(=O)N[C@@H](CC(=O)O)C(=O)N[C@H](C(=O)C[C@@H](Cc1ccccc1)C(=O)O)C(C)C (stereo in doubt; 1c-B) | 8 | 11 | 11 | 12 |  |  |  | Paw swelling [8]: 100%
4 | CCCCC(CC(=O)[C@@H](N)CCCN=C(N)N)C(=O)N[C@@H](CC(=O)O)C(=O)NC(C(=O)C[C@H](C(=O)O)C(C)C)C(C)C (stereo in doubt; 1h-B) | 6 |  |  |  | 7 | 9 |  | Paw swelling [15]: 0%; Paw swelling [16]: 100%; Paw swelling [17]: 70%
5 | CCCC[C@@H](C(=O)N[C@@H](CC(=O)O)C(=O)N[C@H](C(=O)C[C@H](C(=O)O)C(C)C)C(C)C)N(C)C(=O)[C@@H](N)CCCN=C(N)N (stereo in doubt; 1m-B) | 8 |  |  |  | 11 | 12 | 11 | Paw swelling ([6]; 1 mg/kg): 100%; Paw swelling [19]: 0%; Paw swelling [20]: 100%; Paw swelling [21]: 100%
6 | CC(C)[C@H](CC(=O)[C@H](CC(=O)O)NC(=O)[C@H](CCCCN)NC(=O)[C@@H](N)CCCN=C(N)N)C(=O)N[C@@H](Cc1ccccc1)C(=O)O (stereo in doubt; 3a-B) |  |  |  |  | 11 | 12 | 12 | No. of mice [22]: 8; Paw swelling [23]: 100%
7 | CC(CC(=O)[C@H](CC(=O)O)NC(=O)C(CCCCN)NC(=O)[C@@H](N)CCCN=C(N)N)C(=O)NC(Cc1ccccc1)C(=O)O (stereo in doubt; 3e-A) | 5 |  |  |  | 9 | 12 | 11 | Paw swelling ([23]; 1 mg/kg): 88% and 57% and 73% and 75%
8 | CC(CC(=O)[C@H](CC(=O)O)NC(=O)C(CCCCN)NC(=O)[C@@H](N)CCCN=C(N)N)C(=O)NC(Cc1ccccc1)C(=O)O (stereo in doubt; 3e-B) | 10 |  |  |  | 11 |  | 10 | Paw swelling ([23]; 1 mg/kg): 100% and 68% and 77%
